Tests used:
[1] = Stability in human liver microsomes assessed as compound remaining after 60 mins; assay type: ADME, Microsome; details: read-out: Stability
Summary of the method: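 Human liver microsomes incubated with compound for 60 minutes; value reported as % of compound remaining.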

[2] = Lipophilicity, log D of the compound; assay type: physicochemical; details: octanol/water
[3] = Apparent permeability in human Caco2 cells; assay type: ADME, cell-based; details: Caco-2
[4] = target: T1, Nuclear receptor ROR-gamma (Homo sapiens, UniProt P51449); assay: Inhibition of human GAL4-fused RORgamma LBD transcriptional activity expressed in CHOK1 cells after 2 days by luciferase reporter gene assay; assay type: cell-based
T1 sequence (P51449 whole entry): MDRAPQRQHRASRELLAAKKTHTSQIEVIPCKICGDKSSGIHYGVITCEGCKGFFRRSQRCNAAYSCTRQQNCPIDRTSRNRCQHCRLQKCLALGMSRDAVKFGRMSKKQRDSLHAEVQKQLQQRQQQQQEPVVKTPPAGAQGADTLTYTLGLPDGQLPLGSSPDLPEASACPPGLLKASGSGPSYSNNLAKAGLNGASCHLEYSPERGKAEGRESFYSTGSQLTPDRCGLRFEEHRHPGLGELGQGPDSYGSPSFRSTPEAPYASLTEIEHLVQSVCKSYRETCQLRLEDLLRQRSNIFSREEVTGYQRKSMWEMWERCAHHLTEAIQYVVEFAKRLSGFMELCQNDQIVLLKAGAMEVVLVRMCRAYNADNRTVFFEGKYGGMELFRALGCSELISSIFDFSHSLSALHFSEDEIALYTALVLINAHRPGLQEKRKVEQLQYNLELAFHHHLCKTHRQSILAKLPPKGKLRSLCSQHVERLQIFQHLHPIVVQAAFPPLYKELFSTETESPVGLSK

SMILES	remaining at 1 h [1] [%]	logD [2]	Papp [3] [×10⁻⁶ cm/s]	EC50 [4] [µM]
Cc1ccc(NC(=O)CCc2nnc(CCCC(C)C)n2C2CC2)c(C)c1	27	3.9	36	–
Cc1ccc(NC(=O)C[C@H](CCC(=O)O)c2noc(-c3cc(C(F)(F)C(C)C)on3)c2C2CC2)c(Cl)c1	74	4	–	0.007
Cc1ccc(NC(=O)C[C@H](CCC(=O)O)c2noc(-c3cc(C(F)(F)CC(C)C)on3)c2C2CC2)c(Cl)c1	78	4.4	–	0.008
Cc1ccc(NC(=O)CC(CCN)c2nnc(CCCC(C)C)n2C2CC2)c(C)c1 (racemic)	88	3.1	0.2	> 20
Cc1ccc(NC(=O)C[C@H](CCC(=O)[O-])c2noc(-c3noc(CC(C)C)n3)c2C2CC2)c(Cl)c1.[Na+]	90	3.6	25	0.062
Cc1ccc(NC(=O)C[C@H](CCC(=O)[O-])c2noc(-c3csc(CC(C)C)n3)c2C2CC2)c(Cl)c1.[Na+]	82	3.8	34	3.8
Cc1ccc(NC(=O)C[C@H](CCC(=O)[O-])c2noc(-c3cc(CC(C)C)no3)c2C2CC2)c(Cl)c1.[Na+]	54	3.8	28	0.012
CC(C)(C)C(F)(F)c1cc(-c2onc([C@@H](CCC(=O)O)CC(=O)Nc3ccc(Cl)cc3F)c2C2CC2)no1	107	4.2	–	0.007
Cc1ccc(NC(=O)CC(CCC(N)=O)c2nnc(CCCC(C)C)n2C2CC2)c(C)c1 (racemic)	44	3.4	0.8	16
CC(=O)NCCC(CC(=O)Nc1ccc(C)cc1C)c1nnc(CCCC(C)C)n1C1CC1 (racemic)	39	3.5	1.3	11
Cc1ccc(NC(=O)C[C@H](CCC(=O)O)c2noc(-c3cc(CCC(C)C)on3)c2C2CC2)c(Cl)c1	79	4.3	–	0.008
Cc1ccc(NC(=O)CC(CCC(=O)N(C)C)c2nnc(CCCC(C)C)n2C2CC2)c(C)c1 (racemic)	45	3.8	7	2.7
Cc1ccc(NC(=O)C[C@H](CCC(=O)[O-])c2noc(-c3cc(CC(C)C)on3)c2C2CC2)c(Cl)c1.[Na+]	74	3.9	36	0.014
Cc1ccc(NC(=O)C[C@H](CCC(=O)[O-])c2noc(-c3ncc(CC(C)C)o3)c2C2CC2)c(Cl)c1.[Na+]	75	3.7	32	0.66
Cc1ccc(NC(=O)CC(CCN(C)C)c2nnc(CCCC(C)C)n2C2CC2)c(C)c1 (racemic)	85	3.3	0.8	19
CC(C)(C)C(F)(F)c1cc(-c2onc([C@@H](CCC(=O)O)CC(=O)Nc3ccc(F)cc3Cl)c2C2CC2)no1	90	4	–	0.006
Cc1ccc(NC(=O)C[C@H](CCC(=O)O)c2noc(-c3ccc(CC(C)C)cc3)c2C2CC2)c(Cl)c1	80	4.8	16	0.044

Continued, values first:

remaining at 1 h [1] [%]	logD [2]	Papp [3] [×10⁻⁶ cm/s]	EC50 [4] [µM]	SMILES
61	4.3	20	–	CC(=O)N1C[C@H](C(=O)Nc2ccc(C)cc2C)[C@@H](c2nnc([C@H]3C[C@@H](CC(C)C)C3)n2C2CC2)C1
77	4.3	–	0.006	Cc1ccc(NC(=O)C[C@H](CCC(=O)O)c2noc(-c3cc(C(F)(F)C(C)(C)C)on3)c2C2CC2)c(Cl)c1
84	4.2	–	0.007	Cc1ccc(NC(=O)C[C@H](CCC(=O)O)c2noc(-c3cc(CC(C)(C)C)on3)c2C2CC2)c(Cl)c1
–	–	–	0.19	CCN(c1ccc(C(O)(C(F)(F)F)C(F)(F)F)cc1)S(=O)(=O)c1ccc([N+](=O)[O-])cc1
82	4	28	0.12	Cc1ccc(NC(=O)C[C@H](CCC(=O)[O-])c2noc(-c3ncc(CC(C)C)s3)c2C2CC2)c(Cl)c1.[Na+]
65	3.5	1.5	6.4	CNC(=O)CCC(CC(=O)Nc1ccc(C)cc1C)c1nnc(CCCC(C)C)n1C1CC1 (racemic)
78	3.4	10	0.056	Cc1ccc(NC(=O)C[C@H](CCC(=O)[O-])c2noc(-c3nnc(CC(C)C)s3)c2C2CC2)c(Cl)c1.[Na+]
54	3.8	34	0.017	Cc1ccc(NC(=O)C[C@H](CCC(=O)[O-])c2noc(-c3cnc(CC(C)C)s3)c2C2CC2)c(Cl)c1.[Na+]
91	2.9	0.2	> 20	Cc1ccc(NC(=O)CC(CCC(=O)O)c2nnc(CCCC(C)C)n2C2CC2)c(C)c1 (racemic)
21	3.5	11	0.44	Cc1ccc(NC(=O)CC(CCO)c2nnc(CCCC(C)C)n2C2CC2)c(C)c1 (racemic)

— ChEMBL document CHEMBL4480411, “Discovery of Second Generation RORγ Inhibitors Composed of an Azole Scaffold” (J Med Chem, 2019)
